pEC50, pIC50, pKi: −log10 of the molar value. Activity calls are given as the source filed them. The calls are words filed in the database; no cut-off is given here. A value given as a limit tells only on which side of the number the result lay.

Assay [1] has as its target T1, Metabotropic glutamate receptor 5 (Rattus norvegicus, UniProt P31424). Put plainly: Agonist activity at rat mGlu5 receptor expressed in HEK293 cells assessed as IP1 accumulation by IP-One functional assay. The assay is classed as cell-based.
Assay [2] deals with Metabotropic glutamate receptor 7 (Rattus norvegicus, UniProt P35400). The assay can be described thus: Agonist activity at rat mGlu7 receptor expressed in HEK293 cells assessed as IP1 accumulation by IP-One functional assay. The assay is classed as cell-based. In short, it runs like this: (§1)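 HEK293 cells were transiently electroporated with the rat receptor plus a chimeric Gi/Gq protein for PLC coupling and EAAC1. Medium was replaced by Glutamax at least 2 h before agonist. IP1 accumulation was measured by HTRF 24 h post-transfection, at least in duplicate. EC50 ± SEM came from n = 4−6 experiments.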

Assay [3] has as its target T2, Metabotropic glutamate receptor 4 (Rattus norvegicus, UniProt P31423). Put plainly: Agonist activity at rat mGlu4 receptor expressed in HEK293 cells assessed as IP1 accumulation by IP-One functional assay. The class given is cell-based. In short, it runs like this:
as §1

A short description of assay [4]: Displacement of [3H]KA from rat synaptosome KA receptor after 60 mins by microplate scintillation counter analysis.
Assay [5] deals with T3, Metabotropic glutamate receptor 2 (Rattus norvegicus, UniProt P31421). The assay can be described thus: Agonist activity at rat mGlu2 receptor expressed in HEK293 cells assessed as IP1 accumulation by IP-One functional assay. The class given is cell-based. Summed up:
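HEK293 cells were transiently electroporated with the rat receptor plus a chimeric Gi/Gq protein for PLC coupling and EAAC1. Medium was replaced by Glutamax at least 2 h before agonist. IP1 accumulation was measured by HTRF 24 h post-transfection, at least in duplicate.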

Assay [6] can be described thus: Displacement of [3H]AMPA from rat synaptosome AMPA receptor after 30 mins by microplate scintillation counter analysis.
Assay [7] concerns the target T4, Excitatory amino acid transporter 3 (Homo sapiens, UniProt P43005).
T4 sequence (P43005 whole entry): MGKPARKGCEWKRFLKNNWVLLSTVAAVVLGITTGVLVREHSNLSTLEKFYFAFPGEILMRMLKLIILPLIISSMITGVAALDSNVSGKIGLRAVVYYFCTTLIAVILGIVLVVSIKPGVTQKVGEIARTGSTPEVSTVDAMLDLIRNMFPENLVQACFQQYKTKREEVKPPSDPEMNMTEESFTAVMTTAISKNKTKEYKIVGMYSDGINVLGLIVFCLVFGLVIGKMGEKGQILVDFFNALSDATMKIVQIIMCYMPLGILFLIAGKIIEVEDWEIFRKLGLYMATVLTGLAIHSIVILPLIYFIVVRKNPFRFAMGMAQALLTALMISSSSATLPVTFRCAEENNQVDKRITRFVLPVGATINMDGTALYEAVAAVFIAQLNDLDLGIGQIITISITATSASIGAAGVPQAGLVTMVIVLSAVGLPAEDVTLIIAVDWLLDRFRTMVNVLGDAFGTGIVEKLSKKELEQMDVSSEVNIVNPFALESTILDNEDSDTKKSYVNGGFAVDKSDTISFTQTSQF
The assay can be described thus: Inhibition of human EAAT3 assessed as [3H]Asp uptake.

The target of assay [8] is Metabotropic glutamate receptor 8 (Rattus norvegicus, UniProt P70579). Put plainly: Agonist activity at rat mGlu8 receptor expressed in HEK293 cells assessed as IP1 accumulation by IP-One functional assay. The class given is cell-based. In short, it runs like this:
as §1

For assay [9], the target named is T5, Excitatory amino acid transporter 1 (Homo sapiens, UniProt P43003). The assay can be described thus: Inhibition of human EAAT1 assessed as [3H]Asp uptake.
Assay [10] addresses T6, Excitatory amino acid transporter 2 (Homo sapiens, UniProt P43004). The assay can be described thus: Substrate activity at human EAAT2 assessed as [3H]Asp uptake measured up to 300 uM.
For assay [11], the target named is T7, Metabotropic glutamate receptor 3 (Rattus norvegicus, UniProt P31422). Put plainly: Agonist activity at rat mGlu3 receptor by FRET based mGlu sensor assay. Summed up:
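Receptor carried an N-terminal SNAP-tag and was transfected into HEK293 cells. At 24 h, surface receptors were labelled for 1 h with 100 nM SNAP-Lumi4-Tb (donor) and 60 nM SNAP Green (acceptor), washed three times, then drug was added. Time-resolved FRET was recorded at 520 nm, at least in duplicate. EC50 ± SEM came from n = 4−6 experiments.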

Assay [12] has as its target T8, Metabotropic glutamate receptor 1 (Rattus norvegicus, UniProt P23385). Put plainly: Agonist activity at rat mGlu1 receptor expressed in HEK293 cells assessed as IP1 accumulation by IP-One functional assay. The assay is classed as cell-based. In short, it runs like this:
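Rat group I receptor transiently electroporated into HEK293 with the EAAC1 glutamate transporter; medium switched to Glutamax at least 2 h before stimulation. IP1 was read by HTRF (IP-One kit) 24 h after transfection. Runs were at least in duplicate, with EC50 ± SEM from n = 4−6 experiments.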

Assay [13] deals with T3, Metabotropic glutamate receptor 2. Put plainly: Agonist activity at rat mGlu2 receptor by FRET based mGlu sensor assay. In short, it runs like this: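 Receptor carried an N-terminal SNAP-tag and was transfected into HEK293 cells. At 24 h, surface receptors were labelled for 1 h with 100 nM SNAP-Lumi4-Tb (donor) and 60 nM SNAP Green (acceptor), washed three times, then drug was added. Time-resolved FRET was recorded at 520 nm, at least in duplicate.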

Another assay deals with Glutamate NMDA receptor. The assay can be described thus: Displacement of [3H]CGP from rat synaptosome NMDA receptor after 60 mins by microplate scintillation counter analysis. The class given is protein-complex assay.
For assay [14], the target named is Metabotropic glutamate receptor 6 (Rattus norvegicus, UniProt P35349). The assay can be described thus: Agonist activity at rat mGlu6 receptor expressed in HEK293 cells assessed as IP1 accumulation by IP-One functional assay. The assay is classed as cell-based. In short, it runs like this:
as §1

Assay [15] addresses T5, Excitatory amino acid transporter 1. The assay can be described thus: Substrate activity at human EAAT1 assessed as [3H]Asp uptake measured up to 300 uM.
Assay [16] concerns the target T6, Excitatory amino acid transporter 2. The assay can be described thus: Inhibition of human EAAT2 assessed as [3H]Asp uptake.
In assay [17] the target is T3, Metabotropic glutamate receptor 2. Put plainly: Agonist activity at rat mGlu2 receptor expressed in HEK293 cells by [35S]GTP-gamma binding assay. The assay is classed as cell-based. Conditions: for pEC50: read-out: EC50.
The target in assay [18] is T8, Metabotropic glutamate receptor 1. Put plainly: Agonist activity at rat mGlu1 receptor expressed in HEK293 cells by intracellular Ca2+ mobilization assay. The assay is classed as functional, cell-based.
The target of assay [19] is T1, Metabotropic glutamate receptor 5. The assay can be described thus: Agonist activity at rat mGlu5 receptor expressed in HEK293 cells by intracellular Ca2+ mobilization assay. The class given is functional, cell-based.
The target in assay [20] is T2, Metabotropic glutamate receptor 4. Put plainly: Agonist activity at rat mGlu4 receptor expressed in HEK293 cells assessed as inhibition of forskolin stimulated cAMP production. The class given is functional, cell-based. In general terms: cAMP levels reflect the balance of adenylyl cyclase and phosphodiesterase activity.
The target in assay [21] is Metabotropic glutamate receptor 7 (Homo sapiens, UniProt Q14831). The assay can be described thus: Agonist activity at human mGlu7 receptor expressed in HEK293 assessed as inhibition of forskolin stimulated cAMP production. The class given is functional, cell-based.
For assay [22], the target named is T7, Metabotropic glutamate receptor 3. Put plainly: Agonist activity at rat mGlu3 receptor expressed in HEK293 cells by [35S]GTP-gamma binding assay. The assay is classed as cell-based.

T3 sequence (P31421 whole entry): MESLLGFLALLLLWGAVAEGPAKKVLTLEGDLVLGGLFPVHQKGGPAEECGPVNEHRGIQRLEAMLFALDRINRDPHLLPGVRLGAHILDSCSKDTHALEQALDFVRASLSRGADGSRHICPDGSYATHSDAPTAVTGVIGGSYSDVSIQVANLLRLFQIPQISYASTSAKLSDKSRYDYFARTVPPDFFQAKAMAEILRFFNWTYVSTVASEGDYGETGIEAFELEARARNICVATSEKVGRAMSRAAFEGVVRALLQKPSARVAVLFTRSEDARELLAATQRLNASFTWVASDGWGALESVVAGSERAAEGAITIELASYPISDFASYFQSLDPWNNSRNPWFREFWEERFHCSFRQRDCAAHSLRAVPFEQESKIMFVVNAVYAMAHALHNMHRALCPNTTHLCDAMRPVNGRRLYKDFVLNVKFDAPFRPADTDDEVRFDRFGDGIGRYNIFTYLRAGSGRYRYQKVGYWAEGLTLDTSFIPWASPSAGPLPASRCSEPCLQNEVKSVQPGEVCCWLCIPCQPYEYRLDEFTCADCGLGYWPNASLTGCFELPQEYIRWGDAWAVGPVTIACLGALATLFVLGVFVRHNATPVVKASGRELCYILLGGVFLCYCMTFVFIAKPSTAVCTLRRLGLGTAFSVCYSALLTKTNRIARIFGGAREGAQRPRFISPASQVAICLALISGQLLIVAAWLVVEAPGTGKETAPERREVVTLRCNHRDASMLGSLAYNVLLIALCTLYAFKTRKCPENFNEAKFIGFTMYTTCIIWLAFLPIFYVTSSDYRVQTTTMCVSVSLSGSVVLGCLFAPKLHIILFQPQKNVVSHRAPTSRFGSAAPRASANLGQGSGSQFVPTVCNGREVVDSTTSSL
T2 sequence (P31423 whole entry): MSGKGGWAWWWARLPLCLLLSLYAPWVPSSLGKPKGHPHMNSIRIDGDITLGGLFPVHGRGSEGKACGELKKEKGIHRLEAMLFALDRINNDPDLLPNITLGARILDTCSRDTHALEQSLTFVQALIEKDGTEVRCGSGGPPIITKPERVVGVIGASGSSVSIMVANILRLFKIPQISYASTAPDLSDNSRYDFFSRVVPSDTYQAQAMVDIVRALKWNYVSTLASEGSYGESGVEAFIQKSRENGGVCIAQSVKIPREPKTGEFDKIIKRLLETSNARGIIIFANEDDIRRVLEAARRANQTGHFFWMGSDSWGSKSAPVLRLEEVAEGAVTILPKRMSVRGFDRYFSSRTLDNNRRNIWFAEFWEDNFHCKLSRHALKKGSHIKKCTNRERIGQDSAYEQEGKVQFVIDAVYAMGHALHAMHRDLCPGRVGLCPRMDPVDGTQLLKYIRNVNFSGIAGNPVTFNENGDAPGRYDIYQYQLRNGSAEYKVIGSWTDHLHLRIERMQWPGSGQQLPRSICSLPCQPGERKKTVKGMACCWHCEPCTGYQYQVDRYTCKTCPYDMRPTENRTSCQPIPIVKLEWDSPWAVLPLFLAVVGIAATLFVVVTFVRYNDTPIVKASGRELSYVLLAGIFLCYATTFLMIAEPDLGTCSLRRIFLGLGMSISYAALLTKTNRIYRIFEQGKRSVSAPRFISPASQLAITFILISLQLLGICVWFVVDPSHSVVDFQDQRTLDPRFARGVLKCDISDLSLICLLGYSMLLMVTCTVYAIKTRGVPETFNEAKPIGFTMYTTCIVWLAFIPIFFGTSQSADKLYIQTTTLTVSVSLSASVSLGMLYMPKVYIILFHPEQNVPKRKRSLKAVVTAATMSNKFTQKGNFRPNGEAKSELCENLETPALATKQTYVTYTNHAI
T8 sequence (P23385 whole entry): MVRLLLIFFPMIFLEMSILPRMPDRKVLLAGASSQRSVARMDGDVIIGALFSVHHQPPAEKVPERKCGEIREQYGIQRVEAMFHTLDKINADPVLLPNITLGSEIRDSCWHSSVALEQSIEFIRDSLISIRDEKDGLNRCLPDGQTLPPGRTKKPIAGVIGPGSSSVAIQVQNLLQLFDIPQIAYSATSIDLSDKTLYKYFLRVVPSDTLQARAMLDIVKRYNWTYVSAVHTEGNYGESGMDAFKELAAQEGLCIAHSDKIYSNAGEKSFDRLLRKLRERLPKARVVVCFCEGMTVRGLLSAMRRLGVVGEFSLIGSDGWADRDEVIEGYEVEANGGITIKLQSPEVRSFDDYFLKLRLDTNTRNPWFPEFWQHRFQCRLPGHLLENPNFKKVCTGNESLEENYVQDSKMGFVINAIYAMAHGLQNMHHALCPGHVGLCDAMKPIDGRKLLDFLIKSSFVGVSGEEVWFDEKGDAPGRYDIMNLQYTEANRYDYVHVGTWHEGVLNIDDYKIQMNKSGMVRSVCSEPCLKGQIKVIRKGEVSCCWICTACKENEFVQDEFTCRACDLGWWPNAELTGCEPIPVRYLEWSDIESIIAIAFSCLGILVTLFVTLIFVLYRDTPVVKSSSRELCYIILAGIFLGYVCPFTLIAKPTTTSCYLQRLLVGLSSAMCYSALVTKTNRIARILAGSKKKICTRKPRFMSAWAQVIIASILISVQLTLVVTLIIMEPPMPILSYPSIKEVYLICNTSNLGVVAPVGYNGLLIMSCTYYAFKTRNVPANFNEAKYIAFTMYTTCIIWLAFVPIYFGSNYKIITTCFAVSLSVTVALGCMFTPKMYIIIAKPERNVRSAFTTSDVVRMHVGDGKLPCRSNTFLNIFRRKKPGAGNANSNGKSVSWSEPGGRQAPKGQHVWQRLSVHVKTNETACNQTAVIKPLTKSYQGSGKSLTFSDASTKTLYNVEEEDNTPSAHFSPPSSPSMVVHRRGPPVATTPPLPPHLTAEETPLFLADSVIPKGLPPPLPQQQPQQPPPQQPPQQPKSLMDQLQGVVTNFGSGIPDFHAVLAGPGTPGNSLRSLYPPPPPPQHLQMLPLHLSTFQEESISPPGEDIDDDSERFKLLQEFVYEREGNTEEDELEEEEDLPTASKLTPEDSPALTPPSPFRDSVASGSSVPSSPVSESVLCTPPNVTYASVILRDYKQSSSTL
Metabotropic glutamate receptor 7 (Homo sapiens, UniProt Q14831), sequence (Q14831 whole entry): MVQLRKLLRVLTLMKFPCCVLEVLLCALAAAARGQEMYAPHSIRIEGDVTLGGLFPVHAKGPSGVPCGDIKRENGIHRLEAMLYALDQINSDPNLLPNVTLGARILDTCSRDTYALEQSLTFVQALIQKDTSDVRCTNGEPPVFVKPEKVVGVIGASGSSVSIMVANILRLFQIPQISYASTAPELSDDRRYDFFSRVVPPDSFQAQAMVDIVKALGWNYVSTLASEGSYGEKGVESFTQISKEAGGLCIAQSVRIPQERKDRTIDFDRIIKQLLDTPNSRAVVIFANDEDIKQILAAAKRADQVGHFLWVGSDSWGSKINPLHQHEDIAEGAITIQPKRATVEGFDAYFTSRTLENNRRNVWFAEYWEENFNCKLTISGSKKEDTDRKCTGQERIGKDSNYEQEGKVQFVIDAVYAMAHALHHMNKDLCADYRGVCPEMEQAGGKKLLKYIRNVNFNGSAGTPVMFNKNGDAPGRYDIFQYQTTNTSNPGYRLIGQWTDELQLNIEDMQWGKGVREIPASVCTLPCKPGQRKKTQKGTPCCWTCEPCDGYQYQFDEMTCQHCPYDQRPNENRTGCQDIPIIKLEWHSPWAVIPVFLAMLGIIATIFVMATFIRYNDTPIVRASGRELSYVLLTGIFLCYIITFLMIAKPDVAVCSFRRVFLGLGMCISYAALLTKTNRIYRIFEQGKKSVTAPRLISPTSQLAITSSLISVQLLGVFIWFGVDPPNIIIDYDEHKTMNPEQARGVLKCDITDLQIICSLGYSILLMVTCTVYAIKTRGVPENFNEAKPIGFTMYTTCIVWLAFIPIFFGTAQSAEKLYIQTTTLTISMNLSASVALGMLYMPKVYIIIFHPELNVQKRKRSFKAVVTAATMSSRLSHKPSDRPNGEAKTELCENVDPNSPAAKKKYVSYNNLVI
T1 sequence (P31424 whole entry): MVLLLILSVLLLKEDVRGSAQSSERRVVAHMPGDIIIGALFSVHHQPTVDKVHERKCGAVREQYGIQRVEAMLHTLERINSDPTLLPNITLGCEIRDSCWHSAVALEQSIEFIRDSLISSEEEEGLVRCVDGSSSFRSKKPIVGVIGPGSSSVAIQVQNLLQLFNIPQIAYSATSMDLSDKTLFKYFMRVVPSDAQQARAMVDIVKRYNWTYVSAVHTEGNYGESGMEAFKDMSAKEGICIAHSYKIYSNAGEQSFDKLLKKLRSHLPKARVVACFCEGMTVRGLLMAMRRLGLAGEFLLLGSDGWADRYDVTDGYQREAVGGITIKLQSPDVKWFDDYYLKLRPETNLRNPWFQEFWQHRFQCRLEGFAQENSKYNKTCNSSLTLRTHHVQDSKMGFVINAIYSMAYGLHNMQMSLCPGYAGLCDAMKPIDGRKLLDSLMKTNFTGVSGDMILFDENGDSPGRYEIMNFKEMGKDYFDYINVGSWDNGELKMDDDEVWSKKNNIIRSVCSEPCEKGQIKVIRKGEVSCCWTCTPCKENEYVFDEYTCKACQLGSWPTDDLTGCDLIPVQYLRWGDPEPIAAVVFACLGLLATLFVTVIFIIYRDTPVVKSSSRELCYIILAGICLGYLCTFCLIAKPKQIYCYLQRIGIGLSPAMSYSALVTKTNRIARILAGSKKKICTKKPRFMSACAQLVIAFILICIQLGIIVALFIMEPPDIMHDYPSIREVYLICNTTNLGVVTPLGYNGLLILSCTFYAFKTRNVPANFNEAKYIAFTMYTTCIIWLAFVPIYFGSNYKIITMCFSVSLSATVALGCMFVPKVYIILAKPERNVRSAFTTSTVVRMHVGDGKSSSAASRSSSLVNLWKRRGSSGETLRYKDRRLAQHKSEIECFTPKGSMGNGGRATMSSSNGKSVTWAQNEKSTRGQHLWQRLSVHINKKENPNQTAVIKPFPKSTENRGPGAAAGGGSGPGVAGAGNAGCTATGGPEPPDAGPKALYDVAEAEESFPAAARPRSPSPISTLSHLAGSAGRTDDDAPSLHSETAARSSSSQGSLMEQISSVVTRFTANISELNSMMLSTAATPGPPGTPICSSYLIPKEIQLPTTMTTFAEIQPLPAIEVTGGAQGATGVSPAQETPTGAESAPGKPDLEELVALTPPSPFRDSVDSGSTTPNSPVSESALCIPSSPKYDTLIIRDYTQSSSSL

`N[C@@H](C[C@@]1(C(=O)O)C[C@@H]1C(=O)O)C(=O)O`: the pEC50 in [1] was less than 3.00; in assay [2], less than 3.00; in assay [3] it was 5.61; in [5], less than 3.00; in assay [8], 4.68; in [11], less than 3.00. The results for the pEC50 in [12], in assay [13] and in assay [14] were less than 3.00, less than 3.00 and 4.75, respectively. The pIC50 in assay [4] is less than 4.00; in assay [6], less than 4.00; in assay [7] it was less than 3.52; in assay [9], less than 3.52; in assay [16] it was less than 3.52. In addition, the result in assay [10] and in assay [15] was inactive. The pKi at Glutamate NMDA receptor was 4.82.
As to `N[C@@H](C[C@@]1(C(=O)O)C[C@H]1C(=O)O)C(=O)O`, the pEC50 in assay [1], in assay [2], in assay [3], in assay [5], in [8] and in assay [11] was less than 3.00 in each case. In addition, the pEC50 in [12], in assay [13] and in assay [14] was less than 3.00 each time. Also, the pIC50 in [4] is less than 4.00; in assay [6], less than 4.00; in assay [7] it was less than 3.52; in assay [9] it was less than 3.52; in [16], less than 3.52. The result in assay [10] and in [15] was inactive. This molecule showed a pKi on Glutamate NMDA receptor of less than 4.00.
Consider `N#CCC[C@H](C[C@H](N)C(=O)O)C(=O)O`, for which the pEC50 in [17], in assay [18], in assay [19], in assay [20], in assay [21] and in assay [22] was less than 3.00 throughout.
As for `NCC[C@H](C[C@H](N)C(=O)O)C(=O)O`, the pEC50 in assay [17], in assay [18], in assay [19], in assay [20], in assay [21] and in assay [22] was less than 3.00 each time.
Take `N[C@H](C(=O)O)C1[C@@H](C(=O)O)[C@@H]1C(=O)O` (stereo not given in full): the values for the pEC50 in assay [11] and in assay [13] were 7.10 and 6.46, respectively.
With `N[C@@H](C[C@@H](CC(=O)O)C(=O)O)C(=O)O`, the pEC50 in [17], in [18], in assay [19], in assay [20], in [21] and in assay [22] was less than 3.00 in each case.
`CNC(=O)CC[C@H](C[C@H](N)C(=O)O)C(=O)O`: the pEC50 in assay [17], in [18], in assay [19] and in assay [20] was less than 3.00 in each case.
For `N[C@@H](CCC(=O)O)C(=O)O` [GLUTAMIC ACID], the pEC50 is 5.02 in assay [3]; 5.93 in assay [21]; 4.85 in [8]; 5.47 in assay [11]; 7.22 in assay [22]; 4.19 in [14].
Regarding `CCC[C@H](C[C@H](N)C(=O)O)C(=O)O`, the pEC50 in assay [17], in assay [18] and in [20] was less than 3.00 throughout.
Take `NC(=O)CC[C@H](C[C@H](N)C(=O)O)C(=O)O`: the pEC50 in assay [17], in [18], in [19] and in assay [20] was less than 3.00 in each case.
For `NCCC[C@H](C[C@H](N)C(=O)O)C(=O)O`, the pEC50 was 4.31 in [17]; less than 3.00 in assay [18]; less than 3.00 in assay [19]; less than 3.00 in assay [20]; less than 3.00 in [21]; less than 3.00 in assay [22]. In assay [17] (read-out: pEC50 (converted)), the EC50 is 4.9 µM.
Regarding `CN(O)C(=O)CC[C@H](C[C@H](N)C(=O)O)C(=O)O`, the pEC50 in assay [17], in [18], in assay [19], in [20], in assay [21] and in assay [22] was less than 3.00 in each case.
Regarding `COC(=O)CC[C@H](C[C@H](N)C(=O)O)C(=O)O`, the pEC50 in [17], in [18], in assay [19] and in assay [20] was less than 3.00 in each case.
As to `N[C@@H](CCP(=O)(O)O)C(=O)O`, the pEC50 in [2] is 3.47; in assay [8] (hek293), 7.15; in assay [14] it was 5.72.
For the molecule `N[C@@H](C[C@@H](CCC(=O)NO)C(=O)O)C(=O)O`, the pEC50 in assay [17], in assay [18], in assay [19], in assay [20], in assay [21] and in assay [22] was less than 3.00 each time.
`CC[C@H](C[C@H](N)C(=O)O)C(=O)O`: the negative-log EC50 (pEC50) in [17], in [18] and in assay [20] was less than 3.00 throughout.

For orientation: pEC50 means the EC50 on a negative log10 scale, so that one unit is a factor of ten. In general, pIC50 refers to −log10 of the IC50, conventionally taken in molar units. The pKi is −log10 of the Ki, conventionally taken in molar units.

The values are drawn from ChEMBL document CHEMBL3784960, “New 4-Functionalized Glutamate Analogues Are Selective Agonists at Metabotropic Glutamate Receptor Subtype 2 or Selective Agonists at Metabotropic Glutamate Receptor Group III” (J Med Chem, 2016).
